Results from ChEMBL document CHEMBL1148391, “Discovery of 4-substituted pyrrolidone butanamides as new agents with significant antiepileptic activity” (J Med Chem, 2004).

Experiments:
Mus musculus [1] = assay: In vivo dose required to protect 50% audiogenic seizure prone mice against clonic convulsions; format: functional
Method in brief: (§1)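 Genetically sound-sensitive DBA-derived mice, male or female, 14–28 g, N = 10 per group. Compound given ip 60 min before stimulus at log-spaced doses, generally 1.0 × 10^-5 to 1.0 × 10^-3 mol/kg, with a vehicle control group. After 30 s orientation, a 90 dB, 10–20 kHz tone was given for 30 s. Clonic convulsions were scored. ED50 with 95% confidence limits came from probit analysis.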

[2] = biological target: Synaptic vesicle glycoprotein 2A (Rattus norvegicus) (UniProt Q02563); assay: In vitro inhibitory activity against [3H](2S)-2-[4-(3-azidophenyl)-2-oxopyrrolidin-1-yl]butanamide binding to levetiracetam binding site; set-up: concentration or dose not given beside the values; conditions: concentration not given here
Sequence of Synaptic vesicle glycoprotein 2A (Rattus norvegicus) (Q02563 whole entry): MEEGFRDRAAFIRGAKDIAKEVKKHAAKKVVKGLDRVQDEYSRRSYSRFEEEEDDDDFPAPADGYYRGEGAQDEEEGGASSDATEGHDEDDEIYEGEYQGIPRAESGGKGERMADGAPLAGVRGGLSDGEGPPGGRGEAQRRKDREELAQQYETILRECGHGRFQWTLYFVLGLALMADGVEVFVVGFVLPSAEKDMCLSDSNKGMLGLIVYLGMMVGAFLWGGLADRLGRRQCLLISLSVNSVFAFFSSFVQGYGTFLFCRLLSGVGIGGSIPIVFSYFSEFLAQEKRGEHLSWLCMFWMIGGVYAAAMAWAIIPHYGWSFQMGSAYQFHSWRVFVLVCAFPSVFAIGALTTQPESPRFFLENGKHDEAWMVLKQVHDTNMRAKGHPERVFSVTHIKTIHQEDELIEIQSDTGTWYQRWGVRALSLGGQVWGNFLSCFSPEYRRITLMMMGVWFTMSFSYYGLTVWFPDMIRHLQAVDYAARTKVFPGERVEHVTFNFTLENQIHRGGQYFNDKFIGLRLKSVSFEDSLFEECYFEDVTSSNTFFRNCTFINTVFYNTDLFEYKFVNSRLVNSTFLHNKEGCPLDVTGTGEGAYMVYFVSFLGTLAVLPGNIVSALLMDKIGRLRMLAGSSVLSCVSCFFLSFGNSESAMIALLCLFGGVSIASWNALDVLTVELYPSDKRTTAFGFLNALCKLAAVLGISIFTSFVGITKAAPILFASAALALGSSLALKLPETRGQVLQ
Method in brief: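 Rat cerebral cortex membranes (male Sprague-Dawley, 200–250 g), homogenised in Tris-HCl/sucrose at 4 °C, washed, preincubated 15 min at 37 °C. Binding: 4 °C for 120 min in 50 mmol/L Tris-HCl pH 7.4 with 2 mmol/L MgCl2, 1–2 × 10^-9 mol/L tritiated azidophenyl radioligand, rising test concentrations. Nonspecific binding with 10^-3 mol/L levetiracetam. Rapid filtration, scintillation counting. pIC50 is the mean of two independent determinations.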

Mus musculus [3] = assay: In vivo dose required to protect 50% audiogenic seizure prone mice against clonic convulsions; value ranges from 102 to 715; format: functional; method in brief: as §1
[4] = Half life at 1 mg/kg was determined in rat; format: ADME, organism-based; set-up: dose 1 mg/kg; conditions: in vivo
[5] = Oral bioavailability at 1 mg/kg was determined in rat; format: ADME, organism-based; conditions: in vivo, read-out: Bioavailabiility
[6] = Total clearance at 1 mg/kg was determined in rat; format: ADME, organism-based; set-up: dose 1 mg/kg; conditions: in vivo
[7] = Maximum time to achieve peak plasma concentration was determined in rat at 1 mg/kg; format: ADME, organism-based; set-up: dose 1 mg/kg
[8] = Half life at 10 mg/kg was determined in rat; format: ADME, organism-based; set-up: dose 10 mg/kg; conditions: in vivo
[9] = Maximum time to achieve peak plasma concentration was determined in rat at 10 mg/kg; format: ADME, organism-based; set-up: dose 10 mg/kg
[10] = Total clearance at 10 mg/kg was determined in rat; format: ADME, organism-based; set-up: dose 10 mg/kg; conditions: in vivo
[11] = Oral bioavailability at 10 mg/kg was determined in rat; format: ADME, organism-based; conditions: in vivo, read-out: Bioavailabiility
Mus musculus [12] = assay: In vivo dose required to protect 50% audiogenic seizure prone mice against clonic convulsions; value ranges from 143 to 283; format: functional; method in brief: as §1
Mus musculus [13] = assay: In vivo dose required to protect 50% audiogenic seizure prone mice against clonic convulsions; value ranges from 59 to 281; format: functional; method in brief: as §1

| Structure (SMILES) | ED50 (Mus musculus [1]) [µmol/kg] | inhibition [2] [%] | further results |
| --- | --- | --- | --- |
| CC[C@@H](C(N)=O)N1C[C@H](C)CC1=O | 110 |  |  |
| CCC(C(N)=O)N1CC(C(C)C)CC1=O (centres undefined) | 360 |  |  |
| CCC(C(N)=O)N1CC(C(F)(F)F)CC1=O (centres undefined) | 1000 | < 20 |  |
| NCCCC(C(N)=O)N1CCCC1=O (centres undefined) |  | < 20 |  |
| CCC[C@H](C(N)=O)N1CCCC1=O | 1000 |  |  |
| CCC(C(N)=O)N1CC(O)CC1=O (centres undefined) | 1000 | < 20 |  |
| CC[C@@H](C(=N)N)N1CCCC1=O | 1000 |  |  |
| CCCCCCN(CCCCCC)C(=O)[C@H](CC)N1CCCC1=O | 560 | < 20 |  |
| CC[C@@H](C(N)=O)N1C[C@H](C(=O)O)CC1=O | 1000 | < 20 |  |
| CCOC(=O)[C@H](CC)N1CCCC1=O |  | < 20 |  |
| CC[C@@H](C(N)=O)N1C[C@H](CCl)CC1=O | 25 |  |  |
| CC[C@@H](C(=O)NOC)N1CCCC1=O | 1000 | < 20 |  |
| CC[C@@H](C(N)=O)N1CC(CC2CC2)CC1=O (some centres undefined) | 33 |  |  |
| NC(=O)CN1CCCC1=O [PIRACETAM] | 10000 |  |  |
| CC[C@@H](C(N)=O)N1CCC(CO)C1=O (some centres undefined) |  | < 20 |  |
| CCC[C@H]1CC(=O)N([C@@H](CC)C(N)=O)C1 | 44 |  |  |
| CCCC1(C)CC(=O)N([C@@H](CC)C(N)=O)C1 (some centres undefined) | 400 |  |  |
| CC[C@@H](C(=O)N(C)OC)N1CCCC1=O | 1000 | < 20 |  |
| CCCC1(CCC)CC(=O)N([C@@H](CC)C(N)=O)C1 | 1000 | < 30 |  |
| CC[C@@H](C(N)=O)N1C[C@H](C(N)=O)CC1=O | 1000 | < 20 |  |
| CC[C@@H](C(N)=O)N1CCC(C)C1=O (some centres undefined) | 1000 |  |  |

| Structure (SMILES) | ED50 (Mus musculus [1]) [µmol/kg] | inhibition [2] [%] | further results |
| --- | --- | --- | --- |
| CCCCC1CC(=O)N(C(CC)C(N)=O)C1 (centres undefined) | 480 |  |  |
| CC[C@@H](C(N)=O)N1CCC(C)(CC)C1=O (some centres undefined) | 1000 | < 20 |  |
| CC[C@@H](C(=O)NC)N1CCCC1=O | 1800 |  |  |
| CC[C@@H](C(N)=O)N1C(=O)CCC1C (some centres undefined) | 1000 |  |  |
| CC[C@@H](C(N)=O)N1CC(NC(=O)OC)CC1=O (some centres undefined) | 540 |  |  |
| CC[C@@H](C(=O)NO)N1CCCC1=O | 1000 |  |  |
| CC[C@@H](C(=N)NO)N1CCCC1=O | 1000 | < 20 |  |
| CC[C@@H](C(=O)NCc1ccccc1)N1CCCC1=O | 560 | < 30 |  |
| CC[C@@H](C(N)=O)N1C[C@H](CN=[N+]=[N-])CC1=O | 3.6 |  |  |
| CC[C@@H](C(=N)S)N1CCCC1=O | 1000 | < 20 |  |
| C[C@@H](C(N)=O)N1CCCC1=O |  |  | ED50 (Mus musculus [3]): 504 µmol/kg |
| CCC(C(N)=O)N1CCC(Cc2ccccc2)C1=O (centres undefined) | 320 | < 20 |  |
| CCCN(C(C)=O)C(CC)C(N)=O (centres undefined) |  | < 20 |  |
| CC[C@@H](C(N)=O)N1C[C@H](CSC)CC1=O | 160 |  |  |
| CC[C@@H](C(N)=O)N1CC(N)CC1=O (some centres undefined) |  | < 20 |  |
| CC(C)C(C(N)=O)N1CCCC1=O (centres undefined) | 890 |  |  |
| CC[C@@H](C(N)=O)N1C[C@H](CI)CC1=O | 13 |  | half-life [4]: 2 h; bioavailability [5]: 100%; clearance [6]: 4.8 mL/min/kg; Tmax [7]: 0.8 h |
| CC[C@@H](C(N)=O)N1C[C@H](CN2CCCC2)CC1=O | 320 | < 20 |  |
| CC[C@@H](C(N)=O)N(C)C(C)=O | 1800 |  |  |
| CCC(C(N)=O)N1C(=O)CCC1(C)C (single isomer, unassigned) | 1000 |  |  |
| CC[C@@H](C(=O)N(C)O)N1CCCC1=O | 1000 |  |  |

| Structure (SMILES) | ED50 (Mus musculus [1]) [µmol/kg] | inhibition [2] [%] | further results |
| --- | --- | --- | --- |
| CC(C)(C(N)=O)N1CCCC1=O |  | < 20 |  |
| CC[C@@H](C(N)=O)N1C[C@H](CF)CC1=O | 370 |  |  |
| CCC1CC(=O)N([C@@H](CC)C(N)=O)C1 (some centres undefined) | 87 |  |  |
| CC[C@@H](C(N)=O)N1C[C@H](CBr)CC1=O | 180 |  |  |
| CCC(C(N)=O)N1CC(Cc2ccccc2)CC1=O (centres undefined) | 1000 |  |  |
| CC[C@@H](C(N)=O)N1CC(CC(C)(C)C)CC1=O (some centres undefined) | 1000 |  |  |
| CCC[C@@H]1CC(=O)N([C@@H](CC)C(N)=O)C1 [BRIVARACETAM] | 14 |  | half-life [8]: 1.7 h; Tmax [9]: 0.5 h; clearance [10]: 4.67 mL/min/kg; bioavailability [11]: 100% |
| CC[C@@H](C(=O)O)N1CCCC1=O | 3200 | < 20 |  |
| CC[C@@H](C(=O)NN)N1CCCC1=O | 1000 |  |  |
| CCCCCCCCN(C(=O)Cc1ccc(Cl)cc1)C(CC)C(N)=O (centres undefined) | 1000 |  |  |
| CCCCCC1CCC(=O)N1C(CC)C(N)=O (centres undefined) |  | < 20 |  |
| CC(C)(C)[C@@H](C(N)=O)N1CCCC1=O |  | < 20 |  |
| CC[C@@H](C(N)=O)N1C[C@H](C(=O)OC)CC1=O | 1000 | < 20 |  |
| CC[C@H](C(N)=O)N1CCCC1=O [LEVITIRACETAM] | 1000 |  |  |
| CC[C@@H](C(N)=O)N1C[C@H](CO[N+](=O)[O-])CC1=O | 25 |  |  |
| CC[C@@H](C(=O)Nc1ccccc1)N1CCCC1=O | 560 | < 20 |  |
| CC[C@@H](C(N)=O)N1C[C@H](CNS(=O)(=O)c2ccccc2)CC1=O | 1000 | < 20 |  |
| CC[C@@H](C(N)=O)N1CCCC1=O [LEVETIRACETAM] |  |  | ED50 (Mus musculus [12]): 180 µmol/kg |
| CCC(C(N)=O)N1CC(COC)CC1=O (centres undefined) | 400 |  |  |
| CCC(C(N)=O)N1C[C@H](CO)CC1=O (some centres undefined) |  | < 20 |  |
| CCC[C@@H](C(N)=O)N1CCCC1=O |  |  | ED50 (Mus musculus [13]): 190 µmol/kg |
